Results reported in ChEMBL document CHEMBL1795212, “Synthesis and in vitro antimalarial activity of tetraoxane-amine/amide conjugates” (Eur J Med Chem, 2011).

Assays:
[1] = Selectivity index, IC50 for african green monkey Vero cells to IC50 for Plasmodium falciparum D6; assay type: functional
In short: (§1)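 Selectivity index is the cytotoxicity IC50 in Vero cells divided by the antimalarial IC50 against the stated P. falciparum clone (D6 or W2).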

Plasmodium falciparum [2] = assay: Antimalarial activity against Plasmodium falciparum D6 assessed as plasmodial LDH activity after 72 hrs; assay type: functional, organism-based; settings: Plasmodium falciparum, D6, 72 h; read-out: IC50
In short: (§2)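 P. falciparum D6 (chloroquine-sensitive) and W2 (chloroquine-resistant) clones screened in vitro alongside Vero cytotoxicity, up to a highest concentration of 12.5; IC50 determined.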

Plasmodium falciparum [3] = assay: Antimalarial activity against Plasmodium falciparum W2 assessed as plasmodial LDH activity after 72 hrs; assay type: functional, organism-based; settings: Plasmodium falciparum, W2, 72 h; read-out: IC50; in short: as §2
[4] = Selectivity index, IC50 for african green monkey Vero cells to IC50 for Plasmodium falciparum W2; assay type: functional; in short: as §1
SK-MEL = assay: Cytotoxicity against human SK-MEL cells up to 25 uM; assay type: cell-based
In short: (§3)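 Cytotoxicity panel: four cancer lines (SK-MEL, KB, BT-549, SK-OV-3) and two non-cancer lines (Vero, LLC-PK11), tested up to a concentration of 25.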

KB = assay: Cytotoxicity against human KB cells up to 25 uM; assay type: cell-based; in short: as §3
BT-549 = assay: Cytotoxicity against human BT549 cells up to 25 uM; assay type: cell-based; in short: as §3
SK-OV-3 = assay: Cytotoxicity against human SKOV3 cells up to 25 uM; assay type: cell-based; in short: as §3
Vero [5] = assay: Cytotoxicity against african green monkey Vero cells up to 25 uM; assay type: cell-based; settings: chlorocebus sabaeus; in short: as §3
[6] = Cytotoxicity against pig LLC-PK11 cells up to 25 uM; assay type: cell-based, Sus scrofa; in short: as §3
Vero [7] = assay: Cytotoxicity against african green monkey Vero cells at 12.5 uM; assay type: cell-based; settings: chlorocebus sabaeus
In short: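 Mammalian kidney Vero cells screened in vitro for cytotoxicity, in parallel with the antimalarial screen, up to a highest concentration of 12.5.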

SMILES | Ratio IC50 [1] | IC50 (Plasmodium falciparum [2]) [nM] | IC50 (Plasmodium falciparum [3]) [nM] | Ratio IC50 [4] | Activity (SK-MEL) | Activity (KB) | Activity (BT-549) | Activity (SK-OV-3) | Activity (Vero [5]) | Activity [6] | Activity (Vero [7])
Cc1ccc(C2OOC(c3ccc(/C=N\c4cccnc4)cc3)OO2)cc1 (configuration not stated) | >17.6 | 750 | 800 | >16.4 | Non-toxic | Non-toxic | Non-toxic | Non-toxic | Non-toxic | Non-toxic | Non-toxic
Cc1ccc(C2OOC(c3ccc(CNc4ccccc4Cl)cc3)OO2)cc1 (configuration not stated) | >4.8 | 2510 | 2760 | >4.3 |  |  |  |  |  |  | Non-toxic
CCc1ccc(NCc2ccc(C3OOC(c4ccc(C)cc4)OO3)cc2)cc1 (configuration not stated) | >3.7 | 3320 | 2350 | >5.2 |  |  |  |  |  |  | Non-toxic
OCc1ccc(C2OOC(c3ccccc3)OO2)cc1 (configuration not stated) | >5.6 | 3090 | 1820 | >9.5 |  |  |  |  |  |  | Non-toxic
COc1cc(NCc2ccc(C3OOC(c4ccc(C)cc4)OO3)cc2)cc(OC)c1 (configuration not stated) | >1.8 | 6370 | 9200 | >1.2 |  |  |  |  |  |  | Non-toxic
CCCc1ccc(NCc2ccc(C3OOC(c4ccc(C)cc4)OO3)cc2)cc1 (configuration not stated) | >2.3 | 5670 | 4190 | >2.8 |  |  |  |  |  |  | Non-toxic
CCc1ccc(C2OOC(c3ccc(C(=O)NCCCO)cc3)OO2)cc1 (configuration not stated) | >2.6 | 4820 | 4820 | >2.6 |  |  |  |  |  |  | Non-toxic
CCc1ccc(C2OOC(c3ccc(C(=O)NCCCNc4ccnc5cc(Cl)ccc45)cc3)OO2)cc1 (configuration not stated) | >8.2 | 1080 | 2430 | >3.7 |  |  |  |  |  |  | Non-toxic
Cc1ccc(C2OOC(c3ccc(/C=N\N)cc3)OO2)cc1 (configuration not stated) | >9 | 2590 | 1260 | >9 |  |  |  |  |  |  | Non-toxic
Cc1ccc(C2OOC(c3ccc(CNc4ccccc4S)cc3)OO2)cc1 (configuration not stated) | >5.5 | 2190 | 1590 | >7.6 |  |  |  |  |  |  | Non-toxic
Cc1ccc(C2OOC(c3ccc(/C=N\CCO)cc3)OO2)cc1 (configuration not stated) | >5.1 | 2820 | 2370 | >6.1 |  |  |  |  |  |  | Non-toxic
Cc1ccc(C2OOC(c3ccc(CNc4cccnc4)cc3)OO2)cc1 (configuration not stated) | >34 | 380 | 570 | >22.7 | Non-toxic | Non-toxic | Non-toxic | Non-toxic | Non-toxic | Non-toxic | Non-toxic
Cc1ccc(C2OOC(c3ccc(CNc4cccc(F)c4)cc3)OO2)cc1 (configuration not stated) | >5.1 | 2460 | 1830 | >6.8 |  |  |  |  |  |  | Non-toxic
Cc1ccc(C2OOC(c3ccc(CNc4ccc(C(C)C)cc4)cc3)OO2)cc1 (configuration not stated) | >4.9 | 2390 | 3200 | >3.7 |  |  |  |  |  |  | Non-toxic
Cc1ccc(C2OOC(c3ccc(CNc4ccc(F)cc4)cc3)OO2)cc1 (configuration not stated) | >6 | 2090 | 2350 | >5.3 |  |  |  |  |  |  | Non-toxic
Cc1ccc(C2OOC(c3ccc(CNc4cc(Cl)c(Cl)cc4Cl)cc3)OO2)cc1 (configuration not stated) | >1.2 | 8570 | 6420 | >1.6 |  |  |  |  |  |  | Non-toxic
Cc1ccc(C2OOC(c3ccc(/C=N/Cc4ccccc4)cc3)OO2)cc1 (configuration not stated) | >2.6 | 4800 | 6400 | >2 |  |  |  |  |  |  | Non-toxic
Cc1ccc(C2OOC(c3ccc(CNc4ccc(Cl)cc4)cc3)OO2)cc1 (configuration not stated) | >6.8 | 1790 | 1700 | >7 |  |  |  |  |  |  | Non-toxic
Cc1ccc(C2OOC(c3ccc(CNc4ccc(N)cc4)cc3)OO2)cc1 (configuration not stated) | >2.4 | 5280 | 7390 | >1.7 |  |  |  |  |  |  | Non-toxic
Cc1ccc(C2OOC(c3ccc(CO)cc3)OO2)cc1 (configuration not stated) | >9 | 1830 | 2420 | >6.8 |  |  |  |  |  |  | Non-toxic
Cc1cccc(C2OOC(c3ccc(CO)cc3)OO2)c1 (configuration not stated) | >12.9 | 1280 | 1380 | >11.9 |  |  |  |  |  |  | Non-toxic
Cc1ccc(C2OOC(c3ccc(CNc4cccc(O)c4)cc3)OO2)cc1 (configuration not stated) | >3.7 | 3420 | 3950 | >3.2 |  |  |  |  |  |  | Non-toxic
Cc1ccc(C2OOC(c3ccc(/C=N\c4ccccc4)cc3)OO2)cc1 (configuration not stated) | >1.7 | 7740 | 5530 | >2.4 |  |  |  |  |  |  | Non-toxic
